Results as given in ChEMBL document CHEMBL4184083, “Design, synthesis and biological evaluation of glutamic acid derivatives as anti-oxidant and anti-inflammatory agents” (Bioorg Med Chem Lett, 2018).
Values after ≈ are worked out from the molar mass of the structure shown. Blank lines part the entries; values can stand above or below the compound they belong to. Active and inactive are the calls of the source. The calls are words filed in the database; no cut-off is given here.

What was measured:
[1] = Antioxidant activity assessed as DPPH radical scavenging activity incubated under dark condition for 30 mins by spectrophotometric analysis; assay type: functional
How it was run: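 DPPH radical reduction (violet to colorless in ethanol) monitored spectrophotometrically; ascorbic acid run as reference; IC50 reported in µg/ml.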

[2] = Chemical stability of the compound assessed as parent compound remaining at 1 mg/ml measured after 1 day at 45 degC by HPLC method (reference value: 100%); assay type: physicochemical; settings: read-out: Stability
How it was run: (§1)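 Sample dissolved at 1 mg in 1 mL distilled water, stored at 45 °C and analysed by HPLC at intervals up to 28 days; remaining amount expressed relative to day-0 HPLC peak area set as 100%.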

[3] = Chemical stability of the compound assessed as parent compound remaining at 1 mg/ml measured after 7 days at 45 degC by HPLC method (reference value: 100%); assay type: physicochemical; settings: read-out: Stability; how it was run: as §1
RAW264.7 [4] = experiment: Cytotoxicity against mouse RAW264.7 cells assessed as decrease in cell viability at 100 ug/ml after 24 hrs by WST-1 assay; assay type: cell-based; settings: raw264.7, 24 h
[5] = Chemical stability of the compound assessed as parent compound remaining at 1 mg/ml measured after 14 days at 45 degC by HPLC method (reference value: 100%); assay type: physicochemical; settings: read-out: Stability; how it was run: as §1
Danio rerio [6] = experiment: Antiinflammatory activity in Tg(mpx:GFP) zebrafish larvae assessed as decrease in neutrophil recruitment to wounded tail fin at 10 to 50 ug/ml dosed 4 hrs post amputation measured after 6 hrs; assay type: functional, organism-based
[7] = Chemical stability of the compound assessed as parent compound remaining at 1 mg/ml measured after 28 days at 45 degC by HPLC method (reference value: 100%); assay type: physicochemical; settings: read-out: Stability; how it was run: as §1
RAW264.7 [8] = experiment: Antiinflammatory activity in mouse RAW264.7 cells assessed as inhibition of LPS-induced nitric oxide production after 24 hrs by Griess reagent based assay; assay type: functional, cell-based
How it was run: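 RAW264.7 mouse macrophages co-treated with LPS (0.3 μg/mL) plus the test agent at a range of concentrations; NO output quantified as nitrite accumulated in culture medium after 24 h incubation.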

[9] = Chemical stability of the compound assessed as parent compound remaining at 1 mg/ml measured after 21 days at 45 degC by HPLC method (reference value: 100%); assay type: physicochemical; settings: read-out: Stability; how it was run: as §1
Danio rerio [10] = species on record: Danio rerio; experiment: Effect on neutrophil recruitment to wounded tail fin in Tg(mpx:GFP) zebrafish larvae at 10 to 50 ug/ml measured after 6 hrs; assay type: ADME, organism-based

IC50 [1]: 44.98 µg/mL (≈ 79.2 µM)
Structure (SMILES): O=C(CC[C@H](NC(=O)OCc1ccccc1)C(=O)OCc1ccccc1)NNc1ccccc1OCc1ccccc1

IC50 [1]: 10.1 µg/mL (≈ 40.2 µM)
Structure (SMILES): Cc1cccc(NNC(=O)CC[C@H](N)C(=O)O)c1

remaining at 24 h, 1 mg/ml [2]: 100%
remaining at 168 h, 1 mg/ml [3]: 94.6%
remaining at 336 h, 1 mg/ml [5]: 85.5%
remaining at 672 h, 1 mg/ml [7]: 70.7%
remaining at 504 h, 1 mg/ml [9]: 79.2%
IC50 [1]: 9.57 µg/mL (≈ 30.3 µM)
Structure (SMILES): CS(=O)(=O)c1ccc(NNC(=O)CC[C@H](N)C(=O)O)cc1

IC50 [1]: 17.14 µg/mL (≈ 64.6 µM)
Structure (SMILES): CCc1ccccc1NNC(=O)CC[C@H](N)C(=O)O

IC50 [1]: 316.86 µg/mL (≈ 1180 µM)
Structure (SMILES): N[C@@H](CCC(=O)NNc1cc(O)cc(O)c1)C(=O)O

IC50 [1]: 37.19 µg/mL
Structure (SMILES): Cl.NC(CCC(=O)O)C(=O)NNc1ccccc1O (configuration not stated)

IC50 [1]: 15.75 µg/mL (≈ 59.4 µM)
Structure (SMILES): Cc1ccc(NNC(=O)CC[C@H](N)C(=O)O)c(C)c1

remaining at 24 h, 1 mg/ml [2]: 45.7%
Structure (SMILES): N[C@@H](CCC(=O)NNc1ccccc1O)C(=O)O

IC50 [1]: 11.44 µg/mL (≈ 44.8 µM)
Structure (SMILES): N[C@@H](CCC(=O)NNc1cccc(F)c1)C(=O)O

The next lines start with the compound.

Structure (SMILES): N[C@@H](CCC(=O)NNc1ccccc1F)C(=O)O
IC50 [1]: 10.86 µg/mL (≈ 42.5 µM)

Structure (SMILES): N[C@@H](CCC(=O)NNc1ccc(F)cc1)C(=O)O
IC50 [1]: 13.77 µg/mL (≈ 53.9 µM)

Structure (SMILES): Cc1ccccc1NNC(=O)CC[C@H](N)C(=O)O
remaining at 24 h, 1 mg/ml [2]: 82.3%
remaining at 168 h, 1 mg/ml [3]: 73.8%
Activity (RAW264.7 [4]): Non-Toxic
remaining at 336 h, 1 mg/ml [5]: 56.7%
IC50 [1]: 6.24 µg/mL (≈ 24.8 µM)

Structure (SMILES): O=C1O[C@H]([C@@H](O)CO)C(O)=C1O [ASCORBIC ACID]
IC50 [1]: 17.38 µg/mL (≈ 98.7 µM)

Structure (SMILES): CS(=O)(=O)c1ccc(NNC(=O)CC[C@H](N)C(=O)O)c(F)c1
remaining at 24 h, 1 mg/ml [2]: 99.4%
remaining at 168 h, 1 mg/ml [3]: 95%
Activity (RAW264.7 [4]): Non-Toxic
Activity (Danio rerio [6]): Active
remaining at 336 h, 1 mg/ml [5]: 87%
remaining at 672 h, 1 mg/ml [7]: 87.2%
inhibition (RAW264.7 [8]): Dose-dependent effect
remaining at 504 h, 1 mg/ml [9]: 88.8%
Activity (Danio rerio [10]): Non-Toxic
IC50 [1]: 8.72 µg/mL (≈ 26.2 µM)

Structure (SMILES): Cc1ccc(NNC(=O)CC[C@H](N)C(=O)O)cc1
remaining at 24 h, 1 mg/ml [2]: 85.1%
remaining at 168 h, 1 mg/ml [3]: 82%
Activity (RAW264.7 [4]): Non-Toxic
remaining at 336 h, 1 mg/ml [5]: 72.2%
remaining at 672 h, 1 mg/ml [7]: 50.4%
remaining at 504 h, 1 mg/ml [9]: 58.1%
IC50 [1]: 9.99 µg/mL (≈ 39.8 µM)

Structure (SMILES): N[C@@H](CCC(=O)NNc1ccc(O)cc1O)C(=O)O
IC50 [1]: 28.01 µg/mL (≈ 104 µM)

Structure (SMILES): N[C@@H](CCC(=O)Nc1ccccc1O)C(=O)O
IC50 [1]: 162.42 µg/mL (≈ 682 µM)

Structure (SMILES): N[C@@H](CCC(=O)NNc1cccc(O)c1)C(=O)O
IC50 [1]: 10.67 µg/mL (≈ 42.1 µM)
